# In PubChem BioAssay AID602434 (Sanford-Burnham Center for Chemical Genomics, 2012):
# pEC50: −log10 of the molar value.
# Biological target: CHO-CHOP luciferase reporter, UPR activation, luminescence
# Experiment: activators of CHOP-driven apoptotic UPR arm, SAR follow-up, CHO-CHOP cells, luciferase luminescence, set 3 (AID 602434)
# Method in brief: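 system = CHO cell line stably carrying CHOP-driven luciferase reporter | incubation = 16-18 h seeding, 6 h treatment at 37 °C | technique = Steady-Glo luminescence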
row,pEC50,Structure (SMILES)
1,6.19,CC(C)(C)C1CCN(S(=O)(=O)c2ccc(NC(=O)c3ccc([N+](=O)[O-])o3)cc2)CC1
2,6.12,CC1CCN(S(=O)(=O)c2ccc(NC(=O)c3ccc([N+](=O)[O-])o3)cc2)CC1

# The remaining lines, values behind:
row,Structure (SMILES),pEC50
1,CC1(C)CCN(S(=O)(=O)c2ccc(NC(=O)c3ccc([N+](=O)[O-])o3)cc2)CC1,6.12
2,O=C(Nc1ccc(S(=O)(=O)N2CCC(F)CC2)cc1)c1ccc([N+](=O)[O-])o1,6.36
3,O=C(Nc1ccc(S(=O)(=O)N2CCC(Cl)CC2)cc1)c1ccc([N+](=O)[O-])o1,6.11
4,O=C(Nc1ccc(S(=O)(=O)N2CCCCC2)cc1)c1ccc([N+](=O)[O-])o1,6.13
